From ChEMBL document CHEMBL3297693, “Novel 3-arylfuran-2(5H)-one-fluoroquinolone hybrid: design, synthesis and evaluation as antibacterial agent” (Bioorg Med Chem, 2014)
Values after ≈ are worked out from the molar mass of the structure shown. Each block holds one compound with its values, some of them ahead of it.

Assays:
[1] = tested on: Escherichia coli; test: Antimicrobial activity against multiple drug-resistant Escherichia coli ATCC 35218 after 8 to 10 hrs by MTT proliferation assay; assay type: functional
How it was run: (§1)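 Broth microdilution in LB medium in 96-well plates, inoculum about 10⁵ cfu/mL, serially diluted compounds, sterile medium as blank control. MTT (3 mg/mL in PBS) added, then 4–5 h at room temperature. Dye extracted with SDS lysis buffer (10% SDS, 5% isopropanol, pH about 3.5) for 8–10 h at room temperature. Absorbance read at 570 nm, control OD 1.0–2.0. MIC₅₀ reported.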

[2] = tested on: Staphylococcus aureus; test: Antimicrobial activity against […] Staphylococcus aureus ATCC 25923 after 8 to 10 hrs by MTT proliferation assay; assay type: functional; how it was run: as §1
[3] = tested on: Bacillus subtilis; test: Antimicrobial activity against tetracycline-resistant Bacillus subtilis ATCC 6633 after 8 to 10 hrs by MTT proliferation assay; assay type: functional; how it was run: as §1
[4] = Inhibition of Staphylococcus aureus TyrRS expressed in Escherichia coli assessed as tRNA aminoacylation pre-incubated for 10 mins using Escherichia coli MRE600 tRNA and L-[ring-3,5-3H]tyrosine by liquid scintillation counting
How it was run: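 S. aureus TyrRS overexpressed in E. coli and purified to about 98% (SDS–PAGE). Enzyme (0.2 nM) preincubated with inhibitor range 10 min at room temperature, then prewarmed mix added at 37 °C. Aliquots quenched in cold 7% TCA, filtered, scintillation counted. Kept linear, under 50% tRNA acylation.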

[5] = biological target: DNA gyrase (Escherichia coli, UniProt P0AES4+P0AES6); test: Inhibition of Escherichia coli DNA gyrase assessed as reduction in enzyme-mediated DNA supercoiling using relaxed pBR322 substrate incubated for 60 mins by electrophoresis method; assay type: protein-complex assay

Structure (SMILES): CCn1cc(C(=O)O)c(=O)c2cc(F)c(N3CCN(CCOC4=C(c5cccc(Cl)c5)C(=O)OC4)CC3)nc21
- MIC50 [1]: 2.9 µg/mL (≈ 5.21 µM)
- MIC50 [2]: 8.7 µg/mL (≈ 15.6 µM)
- MIC50 [3]: 15.3 µg/mL (≈ 27.5 µM)

Structure (SMILES): O=C1OCC(OCCN2CCN(c3cc4c(cc3F)c(=O)c(C(=O)O)cn4-c3ccc(F)cc3)CC2)=C1c1ccc(F)cc1
- MIC50 [1]: 1.1 µg/mL (≈ 1.82 µM)
- MIC50 [2]: 0.34 µg/mL (≈ 0.561 µM)
- MIC50 [3]: 0.2 µg/mL (≈ 0.33 µM)

- IC50 [4]: 100 nM
Structure (SMILES): O=C1OCC(OCCN2CCOCC2)=C1c1ccc(O)cc1

Structure (SMILES): CCn1cc(C(=O)O)c(=O)c2cc(F)c(N3CCN(CCOC4=C(c5ccc(Br)cc5)C(=O)OC4)CC3)cc21
- MIC50 [1]: 13.5 µg/mL (≈ 22.5 µM)
- MIC50 [2]: 21.6 µg/mL (≈ 36 µM)
- MIC50 [3]: > 25 µg/mL

Structure (SMILES): CCn1cc(C(=O)O)c(=O)c2cc(F)c(N3CCN(CCOC4=C(c5ccccc5)C(=O)OC4)CC3)cc21
- MIC50 [1]: > 25 µg/mL
- MIC50 [2]: 18.9 µg/mL (≈ 36.2 µM)
- MIC50 [3]: 16.6 µg/mL (≈ 31.8 µM)

Structure (SMILES): O=C1OCC(OCCN2CCN(c3cc4c(cc3F)c(=O)c(C(=O)O)cn4-c3ccc(F)cc3)CC2)=C1c1ccccc1Cl
- IC50 [5]: 4050 nM
- IC50 [4]: 6370 nM
- MIC50 [1]: 0.72 µg/mL (≈ 1.16 µM)
- MIC50 [2]: 0.25 µg/mL (≈ 0.402 µM)
- MIC50 [3]: 0.37 µg/mL (≈ 0.595 µM)

Structure (SMILES): O=C1OCC(OCCN2CCN(c3cc4c(cc3F)c(=O)c(C(=O)O)cn4C3CC3)CC2)=C1c1ccc(Cl)cc1
- MIC50 [1]: 1.3 µg/mL (≈ 2.29 µM)
- MIC50 [2]: 0.49 µg/mL (≈ 0.863 µM)
- MIC50 [3]: 0.16 µg/mL (≈ 0.282 µM)

Structure (SMILES): CCn1cc(C(=O)O)c(=O)c2cc(F)c(N3CCN(CCOC4=C(c5ccccc5)C(=O)OC4)CC3)nc21
- MIC50 [1]: 5.6 µg/mL (≈ 10.7 µM)
- MIC50 [2]: 6.8 µg/mL (≈ 13 µM)
- MIC50 [3]: 12.6 µg/mL (≈ 24.1 µM)

Structure (SMILES): O=C1OCC(OCCN2CCN(c3cc4c(cc3F)c(=O)c(C(=O)O)cn4C3CC3)CC2)=C1c1ccccc1F
- IC50 [5]: 1150 nM
- IC50 [4]: 120 nM
- MIC50 [1]: 0.11 µg/mL (≈ 0.199 µM)
- MIC50 [2]: 0.19 µg/mL (≈ 0.344 µM)
- MIC50 [3]: 0.09 µg/mL (≈ 0.163 µM)

Structure (SMILES): O=C1OCC(OCCN2CCN(c3cc4c(cc3F)c(=O)c(C(=O)O)cn4-c3ccc(F)cc3)CC2)=C1c1cccc(Br)c1
- MIC50 [1]: 4.4 µg/mL (≈ 6.6 µM)
- MIC50 [2]: 0.39 µg/mL (≈ 0.585 µM)
- MIC50 [3]: 0.43 µg/mL (≈ 0.645 µM)

Structure (SMILES): CCn1cc(C(=O)O)c(=O)c2cc(F)c(N3CCN(CCOC4=C(c5ccc(Cl)cc5)C(=O)OC4)CC3)nc21
- MIC50 [1]: 9.6 µg/mL (≈ 17.2 µM)
- MIC50 [2]: 24.9 µg/mL (≈ 44.7 µM)
- MIC50 [3]: 13.2 µg/mL (≈ 23.7 µM)

Structure (SMILES): O=C1OCC(OCCN2CCN(c3cc4c(cc3F)c(=O)c(C(=O)O)cn4-c3ccc(F)cc3)CC2)=C1c1ccc(Cl)cc1
- MIC50 [1]: 1.7 µg/mL (≈ 2.73 µM)
- MIC50 [2]: 7.8 µg/mL (≈ 12.5 µM)
- MIC50 [3]: 0.51 µg/mL (≈ 0.82 µM)

Structure (SMILES): O=C1OCC(OCCN2CCN(c3cc4c(cc3F)c(=O)c(C(=O)O)cn4-c3ccc(F)cc3)CC2)=C1c1ccc(Br)cc1
- MIC50 [1]: 4.2 µg/mL (≈ 6.3 µM)
- MIC50 [2]: 11.1 µg/mL (≈ 16.7 µM)
- MIC50 [3]: 2.9 µg/mL (≈ 4.35 µM)

Structure (SMILES): CCn1cc(C(=O)O)c(=O)c2cc(F)c(N3CCN(CCOC4=C(c5ccccc5F)C(=O)OC4)CC3)nc21
- MIC50 [1]: 2.6 µg/mL (≈ 4.81 µM)
- MIC50 [2]: 2.6 µg/mL (≈ 4.81 µM)
- MIC50 [3]: 1.6 µg/mL (≈ 2.96 µM)

Structure (SMILES): Cc1ccc(C2=C(OCCN3CCN(c4cc5c(cc4F)c(=O)c(C(=O)O)cn5C4CC4)CC3)COC2=O)cc1
- MIC50 [1]: 1.9 µg/mL (≈ 3.47 µM)
- MIC50 [2]: 0.53 µg/mL (≈ 0.968 µM)
- MIC50 [3]: 0.39 µg/mL (≈ 0.712 µM)

Structure (SMILES): COc1ccc(C2=C(OCCN3CCN(c4cc5c(cc4F)c(=O)c(C(=O)O)cn5C4CC4)CC3)COC2=O)cc1
- MIC50 [1]: 23.5 µg/mL (≈ 41.7 µM)
- MIC50 [2]: 6.5 µg/mL (≈ 11.5 µM)
- MIC50 [3]: 2.6 µg/mL (≈ 4.61 µM)

Structure (SMILES): CCn1cc(C(=O)O)c(=O)c2cc(F)c(N3CCN(CCOC4=C(c5cccc(Br)c5)C(=O)OC4)CC3)nc21
- MIC50 [1]: 12.2 µg/mL (≈ 20.3 µM)
- MIC50 [2]: 13.1 µg/mL (≈ 21.8 µM)
- MIC50 [3]: 4.7 µg/mL (≈ 7.81 µM)

Structure (SMILES): CCn1cc(C(=O)O)c(=O)c2cc(F)c(N3CCN(CCOC4=C(c5ccccc5Cl)C(=O)OC4)CC3)cc21
- MIC50 [1]: 2.5 µg/mL (≈ 4.5 µM)
- MIC50 [2]: 0.43 µg/mL (≈ 0.773 µM)
- MIC50 [3]: 0.9 µg/mL (≈ 1.62 µM)

Structure (SMILES): O=C1OCC(OCCN2CCN(c3cc4c(cc3F)c(=O)c(C(=O)O)cn4C3CC3)CC2)=C1c1ccccc1
- IC50 [5]: 5770 nM
- IC50 [4]: 7120 nM
- MIC50 [1]: 1 µg/mL (≈ 1.87 µM)
- MIC50 [2]: 0.64 µg/mL (≈ 1.2 µM)
- MIC50 [3]: 0.23 µg/mL (≈ 0.431 µM)

Structure (SMILES): O=C1OCC(OCCN2CCN(c3cc4c(cc3F)c(=O)c(C(=O)O)cn4-c3ccc(F)cc3)CC2)=C1c1ccccc1
- MIC50 [1]: 1.2 µg/mL (≈ 2.04 µM)
- MIC50 [2]: 0.69 µg/mL (≈ 1.17 µM)
- MIC50 [3]: 0.6 µg/mL (≈ 1.02 µM)

Structure (SMILES): CCn1cc(C(=O)O)c(=O)c2cc(F)c(N3CCN(CCOC4=C(c5ccc(Cl)cc5)C(=O)OC4)CC3)cc21
- MIC50 [1]: 19.5 µg/mL (≈ 35.1 µM)
- MIC50 [2]: 15.9 µg/mL (≈ 28.6 µM)
- MIC50 [3]: 18.5 µg/mL (≈ 33.3 µM)

Structure (SMILES): O=C1OCC(OCCN2CCN(c3cc4c(cc3F)c(=O)c(C(=O)O)cn4C3CC3)CC2)=C1c1ccc(Br)cc1
- MIC50 [1]: 3.8 µg/mL (≈ 6.2 µM)
- MIC50 [2]: 8.5 µg/mL (≈ 13.9 µM)
- MIC50 [3]: 2.6 µg/mL (≈ 4.25 µM)

Structure (SMILES): O=C1OCC(OCCN2CCN(c3cc4c(cc3F)c(=O)c(C(=O)O)cn4C3CC3)CC2)=C1c1ccc(F)cc1
- IC50 [5]: 2840 nM
- IC50 [4]: 1290 nM
- MIC50 [1]: 0.37 µg/mL (≈ 0.671 µM)
- MIC50 [2]: 0.24 µg/mL (≈ 0.435 µM)
- MIC50 [3]: 0.16 µg/mL (≈ 0.29 µM)

Structure (SMILES): O=C(O)c1cn(C2CC2)c2cc(N3CCNCC3)c(F)cc2c1=O [CIPROFLOXACIN]
- MIC50 [1]: 5.65 µg/mL (≈ 17.1 µM)
- MIC50 [2]: 6.82 µg/mL (≈ 20.6 µM)
- MIC50 [3]: 2.7 µg/mL (≈ 8.15 µM)

Structure (SMILES): Cc1ccc(C2=C(OCCN3CCN(c4cc5c(cc4F)c(=O)c(C(=O)O)cn5-c4ccc(F)cc4)CC3)COC2=O)cc1
- MIC50 [1]: 2 µg/mL (≈ 3.32 µM)
- MIC50 [2]: 0.45 µg/mL (≈ 0.748 µM)
- MIC50 [3]: 0.82 µg/mL (≈ 1.36 µM)

Structure (SMILES): O=C1OCC(OCCN2CCN(c3cc4c(cc3F)c(=O)c(C(=O)O)cn4-c3ccc(F)cc3)CC2)=C1c1cccc(Cl)c1
- MIC50 [1]: 0.89 µg/mL (≈ 1.43 µM)
- MIC50 [2]: 0.44 µg/mL (≈ 0.707 µM)
- MIC50 [3]: 0.75 µg/mL (≈ 1.21 µM)

Structure (SMILES): O=C1OCC(OCCN2CCN(c3cc4c(cc3F)c(=O)c(C(=O)O)cn4-c3ccc(F)cc3)CC2)=C1c1ccccc1OCc1ccccc1
- MIC50 [1]: 2.8 µg/mL (≈ 4.04 µM)
- MIC50 [2]: 2.1 µg/mL (≈ 3.03 µM)
- MIC50 [3]: 0.58 µg/mL (≈ 0.836 µM)

Structure (SMILES): O=C1OCC(OCCN2CCN(c3cc4c(cc3F)c(=O)c(C(=O)O)cn4-c3ccc(F)cc3)CC2)=C1c1ccccc1F
- IC50 [5]: 3690 nM
- IC50 [4]: 2810 nM
- MIC50 [1]: 0.67 µg/mL (≈ 1.11 µM)
- MIC50 [2]: 0.21 µg/mL (≈ 0.347 µM)
- MIC50 [3]: 0.2 µg/mL (≈ 0.33 µM)

Structure (SMILES): CCn1cc(C(=O)O)c(=O)c2cc(F)c(N3CCN(CCOC4=C(c5ccccc5F)C(=O)OC4)CC3)cc21
- MIC50 [1]: 2.7 µg/mL (≈ 5 µM)
- MIC50 [2]: 3.3 µg/mL (≈ 6.12 µM)
- MIC50 [3]: 2.4 µg/mL (≈ 4.45 µM)
